Experimental data published in ChEMBL document CHEMBL4665899, “Exploring the Chemical Space of Benzothiazole-Based DNA Gyrase B Inhibitors” (ACS Med Chem Lett, 2020).
Converted amounts (≈) assume the structure as drawn.

Assays:
DNA gyrase [1] = biological target: DNA gyrase (Escherichia coli, UniProt P0AES4+P0AES6); assay: Inhibition of Escherichia coli DNA gyrase using relaxed pNO1 plasmid DNA as substrate incubated for 30 mins by fluorescence assay; type: protein-complex assay
[2] = biological target: DNA gyrase (Staphylococcus aureus) (UniProt P0A0K8+P20831); assay: Inhibition of Staphylococcus aureus DNA gyrase assessed as enzyme residual activity at 10 uM using relaxed pNO1 plasmid DNA as substrate incubated for 30 mins by fluorescence assay relative to control; type: protein-complex assay
Escherichia coli [3] = assay: Inhibition of Escherichia coli DNA topoisomerase 4 assessed as enzyme residual activity at 10 uM using supercoiled pNO1 plasmid DNA as substrate incubated for 30 mins by fluorescence assay relative to control
[4] = biological target: Topoisomerase IV (Staphylococcus aureus) (UniProt P0C1U9+P0C1S7); assay: Inhibition of Staphylococcus aureus DNA topoisomerase 4 assessed as enzyme residual activity at 10 uM using supercoiled pNO1 plasmid DNA as substrate incubated for 30 mins by fluorescence assay relative to control; type: protein-complex assay
Enterococcus faecalis = assay: Antibacterial activity against Enterococcus faecalis ATCC 29212 assessed as minimum inhibitory concentration required for >=90% inhibition of bacterial growth after 24 hrs by broth microdilution method; type: functional
Outline: (§1)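 Strains were grown from cation-adjusted Mueller-Hinton agar slants into cation-adjusted MH broth at 37°C for 16-20 h at 100 rpm. Broth microdilution followed CLSI guidelines, with a final inoculum of 5×10^5 CFU/mL mixed 1:1 with compound in MH broth and incubated for 24 h at 37°C. Growth was read as A620 and expressed as percentage inhibition relative to untreated controls. Each plate included a ciprofloxacin positive control.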

Escherichia coli [5] = assay: Antibacterial activity against Escherichia coli ATCC 25922 assessed as minimum inhibitory concentration required for >=90% inhibition of bacterial growth measured after 24 hrs by broth microdilution method; type: functional
Outline: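 Cation-adjusted Mueller Hinton broth culture grown 16-20 h at 37°C with 100 rpm shaking. CLSI broth microdilution at a final inoculum of 5×10^5 CFU/mL, 8 concentrations from […], incubated 24 h at 37°C. A620 read and growth inhibition expressed as % of untreated controls. Ciprofloxacin positive control on every plate; n = 3.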

Pseudomonas aeruginosa = assay: Antibacterial activity against Pseudomonas aeruginosa ATCC 27853 assessed as minimum inhibitory concentration required for >=90% inhibition of bacterial growth measured after 24 hrs by broth microdilution method; type: functional; outline: as §1
Staphylococcus aureus = assay: Antibacterial activity against Staphylococcus aureus ATCC 29213 assessed as minimum inhibitory concentration required for >=90% inhibition of bacterial growth measured after 24 hrs by broth microdilution method; type: functional; outline: as §1
Escherichia coli [6] = assay: Antibacterial activity against outer membrane impaired Escherichia coli JD17464 harboring lpxC mutant assessed as minimum inhibitory concentration required for >=90% inhibition of bacterial growth measured after 24 hrs by broth microdilution method; type: functional
Escherichia coli [7] = assay: Antibacterial activity against efflux pump defective Escherichia coli JW5503 harbouring tolC mutant assessed as minimum inhibitory concentration required for >=90% inhibition of bacterial growth measured after 24 hrs by broth microdilution method; type: functional
DNA gyrase [8] = biological target: DNA gyrase (Staphylococcus aureus, UniProt P0A0K8+P20831); assay: Inhibition of Staphylococcus aureus DNA gyrase using relaxed pNO1 plasmid DNA as substrate incubated for 30 mins by fluorescence assay; type: protein-complex assay
[9] = Inhibition of Escherichia coli DNA topoisomerase 4 using supercoiled pNO1 plasmid DNA as substrate incubated for 30 mins by fluorescence assay
Topoisomerase IV = Topoisomerase IV (Staphylococcus aureus, UniProt P0C1S7+P0C1U9); assay: Inhibition of Staphylococcus aureus DNA topoisomerase 4 using supercoiled pNO1 plasmid DNA as substrate incubated for 30 mins by fluorescence assay; type: protein-complex assay
Sequence of Topoisomerase IV (P0C1U9 whole entry): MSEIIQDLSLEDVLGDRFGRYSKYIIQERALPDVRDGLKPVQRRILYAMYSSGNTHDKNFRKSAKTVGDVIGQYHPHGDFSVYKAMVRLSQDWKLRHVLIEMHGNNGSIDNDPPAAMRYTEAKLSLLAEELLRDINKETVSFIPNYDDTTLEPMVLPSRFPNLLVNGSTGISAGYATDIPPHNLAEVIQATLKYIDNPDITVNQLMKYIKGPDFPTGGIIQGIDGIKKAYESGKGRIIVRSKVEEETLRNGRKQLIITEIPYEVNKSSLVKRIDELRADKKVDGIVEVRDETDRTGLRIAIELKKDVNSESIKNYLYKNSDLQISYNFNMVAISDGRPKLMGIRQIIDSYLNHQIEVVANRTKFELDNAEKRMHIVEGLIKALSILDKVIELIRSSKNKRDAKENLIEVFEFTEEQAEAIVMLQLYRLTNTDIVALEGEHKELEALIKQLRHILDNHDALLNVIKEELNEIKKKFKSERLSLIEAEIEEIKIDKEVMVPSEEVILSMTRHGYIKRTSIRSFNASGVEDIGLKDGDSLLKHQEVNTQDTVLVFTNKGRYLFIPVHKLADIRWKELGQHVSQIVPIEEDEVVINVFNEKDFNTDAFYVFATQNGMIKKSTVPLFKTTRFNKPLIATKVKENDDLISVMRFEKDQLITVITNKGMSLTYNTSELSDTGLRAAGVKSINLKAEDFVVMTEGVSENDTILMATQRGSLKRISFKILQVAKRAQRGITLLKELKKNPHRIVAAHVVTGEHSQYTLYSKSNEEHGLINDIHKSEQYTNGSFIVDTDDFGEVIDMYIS
Sequence of Topoisomerase IV (P0C1S7 whole entry): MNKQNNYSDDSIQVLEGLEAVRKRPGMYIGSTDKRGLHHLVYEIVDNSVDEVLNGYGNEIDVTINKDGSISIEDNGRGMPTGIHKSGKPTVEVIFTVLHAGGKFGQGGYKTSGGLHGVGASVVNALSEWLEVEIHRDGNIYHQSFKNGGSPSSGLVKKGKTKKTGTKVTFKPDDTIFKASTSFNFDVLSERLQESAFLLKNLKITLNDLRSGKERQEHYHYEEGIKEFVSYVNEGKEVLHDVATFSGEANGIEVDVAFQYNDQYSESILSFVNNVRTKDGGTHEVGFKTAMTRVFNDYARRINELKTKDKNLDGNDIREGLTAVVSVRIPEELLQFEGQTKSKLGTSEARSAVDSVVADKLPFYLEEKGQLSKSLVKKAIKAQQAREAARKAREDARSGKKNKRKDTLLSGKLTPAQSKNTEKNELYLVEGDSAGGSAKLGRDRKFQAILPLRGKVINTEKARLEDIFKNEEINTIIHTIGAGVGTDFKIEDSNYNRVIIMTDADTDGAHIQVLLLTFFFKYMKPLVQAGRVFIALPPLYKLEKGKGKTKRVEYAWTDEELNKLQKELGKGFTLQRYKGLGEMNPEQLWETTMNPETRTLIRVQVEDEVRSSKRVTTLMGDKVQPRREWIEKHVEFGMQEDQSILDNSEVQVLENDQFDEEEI

Sequence of DNA gyrase (Staphylococcus aureus, UniProt P0A0K8+P20831) (P0A0K8 whole entry): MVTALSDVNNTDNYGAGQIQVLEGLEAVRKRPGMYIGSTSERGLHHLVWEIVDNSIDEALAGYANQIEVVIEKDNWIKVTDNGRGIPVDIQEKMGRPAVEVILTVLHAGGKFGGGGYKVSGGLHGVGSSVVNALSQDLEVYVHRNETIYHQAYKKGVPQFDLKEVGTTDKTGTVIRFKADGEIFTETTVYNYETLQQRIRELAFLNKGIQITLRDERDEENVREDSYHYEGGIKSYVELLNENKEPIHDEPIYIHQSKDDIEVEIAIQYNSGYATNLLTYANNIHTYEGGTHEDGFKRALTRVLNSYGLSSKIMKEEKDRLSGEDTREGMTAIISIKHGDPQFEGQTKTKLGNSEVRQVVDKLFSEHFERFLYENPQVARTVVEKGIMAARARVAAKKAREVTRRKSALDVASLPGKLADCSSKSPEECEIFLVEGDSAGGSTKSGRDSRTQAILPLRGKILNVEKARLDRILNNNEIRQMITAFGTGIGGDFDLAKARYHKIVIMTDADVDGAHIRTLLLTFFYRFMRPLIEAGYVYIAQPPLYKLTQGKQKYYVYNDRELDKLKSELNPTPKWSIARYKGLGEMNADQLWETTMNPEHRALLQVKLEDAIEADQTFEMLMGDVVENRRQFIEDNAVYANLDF
Sequence of DNA gyrase (Staphylococcus aureus, UniProt P0A0K8+P20831) (P20831 whole entry): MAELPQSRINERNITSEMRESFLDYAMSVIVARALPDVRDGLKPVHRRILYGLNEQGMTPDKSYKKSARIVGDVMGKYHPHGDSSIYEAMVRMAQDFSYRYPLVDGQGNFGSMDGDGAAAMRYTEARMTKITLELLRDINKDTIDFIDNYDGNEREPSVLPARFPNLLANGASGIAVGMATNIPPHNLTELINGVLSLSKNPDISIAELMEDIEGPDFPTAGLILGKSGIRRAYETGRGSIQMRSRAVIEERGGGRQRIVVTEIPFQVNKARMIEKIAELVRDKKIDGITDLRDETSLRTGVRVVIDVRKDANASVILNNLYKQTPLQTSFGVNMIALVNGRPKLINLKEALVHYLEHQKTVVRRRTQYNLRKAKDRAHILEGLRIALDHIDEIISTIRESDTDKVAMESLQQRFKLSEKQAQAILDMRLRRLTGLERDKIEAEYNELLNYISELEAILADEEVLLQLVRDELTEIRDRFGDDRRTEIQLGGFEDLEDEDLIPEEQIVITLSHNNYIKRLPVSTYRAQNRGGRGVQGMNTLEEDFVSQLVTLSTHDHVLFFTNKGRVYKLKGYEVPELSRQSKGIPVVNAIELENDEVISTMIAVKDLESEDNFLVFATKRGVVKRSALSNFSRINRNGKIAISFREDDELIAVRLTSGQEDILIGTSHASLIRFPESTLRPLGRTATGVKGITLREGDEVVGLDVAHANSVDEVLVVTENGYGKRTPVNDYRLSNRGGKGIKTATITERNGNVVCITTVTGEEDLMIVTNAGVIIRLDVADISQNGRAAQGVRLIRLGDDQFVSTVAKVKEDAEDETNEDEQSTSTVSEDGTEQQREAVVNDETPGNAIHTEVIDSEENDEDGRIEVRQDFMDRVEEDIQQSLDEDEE
Sequence of DNA gyrase (Staphylococcus aureus) (P0A0K8 2-644 limits assumed): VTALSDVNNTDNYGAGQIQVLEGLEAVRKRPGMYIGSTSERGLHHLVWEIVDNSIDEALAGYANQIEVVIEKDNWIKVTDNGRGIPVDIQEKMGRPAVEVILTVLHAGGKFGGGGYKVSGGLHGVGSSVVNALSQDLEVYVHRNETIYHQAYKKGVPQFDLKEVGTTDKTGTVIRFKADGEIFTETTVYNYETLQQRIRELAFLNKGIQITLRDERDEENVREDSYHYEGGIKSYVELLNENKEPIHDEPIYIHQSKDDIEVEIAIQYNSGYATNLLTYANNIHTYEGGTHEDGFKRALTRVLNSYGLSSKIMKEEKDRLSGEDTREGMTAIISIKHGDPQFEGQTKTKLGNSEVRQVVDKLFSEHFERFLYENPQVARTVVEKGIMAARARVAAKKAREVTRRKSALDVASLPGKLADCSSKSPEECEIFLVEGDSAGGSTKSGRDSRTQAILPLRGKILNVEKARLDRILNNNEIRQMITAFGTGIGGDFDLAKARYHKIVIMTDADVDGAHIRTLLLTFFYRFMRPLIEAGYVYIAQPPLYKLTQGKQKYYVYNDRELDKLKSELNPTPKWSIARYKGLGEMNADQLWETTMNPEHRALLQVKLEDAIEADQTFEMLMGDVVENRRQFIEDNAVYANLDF
Sequence of DNA gyrase (Staphylococcus aureus) (P20831 whole entry partner): as the sequence (P20831 whole entry) above

| Compound | IC50 (DNA gyrase [1]) | Activity [2] | Activity (Escherichia coli [3]) | Activity [4] | MIC (Enterococcus faecalis) | MIC (Escherichia coli [5]) | MIC (Pseudomonas aeruginosa) | MIC (Staphylococcus aureus) | MIC (Escherichia coli [6]) | MIC (Escherichia coli [7]) | IC50 (DNA gyrase [8]) | IC50 [9] | IC50 (Topoisomerase IV) |
| --- | --- | --- | --- | --- | --- | --- | --- | --- | --- | --- | --- | --- | --- |
| CCOC(=O)C(=O)Nc1ccc2nc(NC(=O)c3[nH]c(C)c(Cl)c3Cl)sc2c1 | 48 nM | 100% | 100% | 100% | > 50 µM | > 50 µM | > 50 µM | > 50 µM | > 50 µM | 50 µM (≈ 22.1 µg/mL) |  |  |  |
| CC(=O)Nc1nc2ccc(NC(=O)c3[nH]c(C)c(Cl)c3Cl)cc2s1 | 66 nM |  | 100% | 100% | > 50 µM | > 50 µM | > 50 µM | > 50 µM | > 50 µM | > 50 µM | 35400 nM |  |  |
| Cc1[nH]c(C(=O)Nc2nc3ccc(NC(=O)CCN)cc3s2)c(Cl)c1Cl | 110 nM |  |  |  | 12.5 µM (≈ 5.15 µg/mL) | > 50 µM | > 50 µM | > 50 µM | > 50 µM | 12.5 µM (≈ 5.15 µg/mL) | 1500 nM | 10000 nM | 290 nM |
| O=C(O)C(=O)Nc1ccc2nc(NC(=O)c3cc(Br)c(Br)[nH]3)sc2c1 |  |  |  |  |  |  |  |  |  |  |  |  | 10000 nM |
| Cc1[nH]c(C(=O)Nc2nc3ccc(NC(=O)CCNC(=O)OC(C)(C)C)cc3s2)c(Cl)c1Cl | 110 nM |  | 100% | 100% | > 50 µM | > 50 µM | > 50 µM | > 50 µM | > 50 µM | > 50 µM | 780 nM |  |  |
| Cc1[nH]c(C(=O)Nc2nc3ccc(N)cc3s2)c(Cl)c1Cl | 16000 nM | 60% | 100% | 100% |  |  |  |  |  |  |  |  |  |
| O=C(O)CC(=O)Nc1ccc2nc(NC(=O)c3cc(Br)c(Br)[nH]3)[nH]c2c1 | 1500 nM | 100% | 100% | 100% | > 50 µM | > 50 µM | > 50 µM | > 50 µM | > 50 µM | > 50 µM |  |  |  |
| COC(=O)CC(=O)Nc1ccc2nc(NC(=O)c3cc(Br)c(Br)[nH]3)[nH]c2c1 | 7000 nM | 100% | 100% | 100% | > 50 µM | > 50 µM | > 50 µM | > 50 µM | > 50 µM | > 50 µM |  |  |  |
| Cc1[nH]c(C(=O)Nc2nc3ccc(NC(=O)C(=O)O)cc3s2)c(Cl)c1Cl |  |  |  |  | > 50 µM |  | > 50 µM | > 50 µM | > 50 µM |  |  | 75 nM | 290 nM |
| Cc1[nH]c(C(=O)Nc2nc3ccc(NC(N)=O)cc3s2)c(Cl)c1Cl | 26 nM |  |  |  | > 50 µM | > 50 µM | > 50 µM | > 50 µM | > 50 µM | 1.56 µM (≈ 0.599 µg/mL) | 1300 nM | 5200 nM | 5800 nM |
| Cc1[nH]c(C(=O)Nc2nc3ccc(NC(=O)c4ccncc4)cc3s2)c(Cl)c1Cl | 2500 nM | 100% | 100% | 100% | > 50 µM | > 50 µM | > 50 µM | > 50 µM | > 50 µM | > 50 µM |  |  |  |
| CCOC(=O)C(=O)Nc1ccc2nc(NC(=O)c3cc(Br)c(Br)[nH]3)[nH]c2c1 | 4000 nM | 100% | 100% | 100% | > 50 µM | > 50 µM | > 50 µM | > 50 µM | > 50 µM | > 50 µM |  |  |  |
| CCOC(=O)C(=O)Nc1nc2ccc(NC(=O)c3[nH]c(C)c(Cl)c3Cl)cc2s1 | 290 nM | 69% | 100% | 100% | > 50 µM | > 50 µM | > 50 µM | > 50 µM | > 50 µM | > 50 µM |  |  |  |
| O=C(O)C(=O)Nc1ccc2nc(NC(=O)c3cc(Br)c(Br)[nH]3)[nH]c2c1 | 600 nM |  |  |  | > 50 µM |  | > 50 µM | > 50 µM | > 50 µM |  | 80000 nM | 12000 nM | 31000 nM |
| O=C(O)c1cn(C2CC2)c2cc(N3CCNCC3)c(F)cc2c1=O [CIPROFLOXACIN] |  |  |  |  |  | 0.05 µM (≈ 0.0166 µg/mL) |  |  |  |  |  |  |  |
| COC(=O)CC(=O)Nc1nc2ccc(NC(=O)c3[nH]c(C)c(Cl)c3Cl)cc2s1 | 200 nM | 59% | 100% | 48% | > 50 µM | > 50 µM | > 50 µM | > 50 µM | > 50 µM | 1.56 µM (≈ 0.688 µg/mL) |  |  |  |
| Cc1[nH]c(C(=O)Nc2ccc3nc(NC(=O)C(=O)O)sc3c2)c(Cl)c1Cl | 29 nM |  |  |  | > 50 µM |  | > 50 µM | > 50 µM | > 50 µM |  | 250 nM | 6400 nM | 910 nM |
| CC(=O)Nc1ccc2nc(NC(=O)c3[nH]c(C)c(Cl)c3Cl)sc2c1 | 9.5 nM |  |  |  | 3.13 µM (≈ 1.2 µg/mL) | > 50 µM | > 50 µM | > 50 µM | > 50 µM | 0.78 µM (≈ 0.299 µg/mL) | 400 nM | 4600 nM | 1600 nM |
| Cc1[nH]c(C(=O)Nc2nc3ccc(NC(=O)CNC(=O)OC(C)(C)C)cc3s2)c(Cl)c1Cl | 29 nM |  | 60% | 100% | 3.13 µM (≈ 1.56 µg/mL) | > 50 µM | > 50 µM | > 50 µM | > 50 µM | 0.78 µM (≈ 0.389 µg/mL) | 260 nM |  |  |
| Cc1[nH]c(C(=O)Nc2nc3ccc(NC(=O)CN)cc3s2)c(Cl)c1Cl | 280 nM |  | 100% | 100% | 6.25 µM (≈ 2.49 µg/mL) | > 50 µM | > 50 µM | 25 µM (≈ 9.96 µg/mL) | > 50 µM | 3.13 µM (≈ 1.25 µg/mL) | 380 nM |  |  |
